# Measured values reported in PMC3475218 (Theranostics, 2012).
# Several values for one entry are separate records, joined by “and”; a condition that tells them apart may be missing. Equal values may be shown once.
# Key:
# neuropilin-1 (NRP-1) = settings: receptor expressed in angiogenic vasculature; ref [19], [20], [22]; cited from earlier work
# MDA-MB-231 cells [1] = assay: Photodynamic activity; assay type: cell-based, human; settings: for DL50 (50% cell growth inhibitory light dose): 652 nm, 24 h incubation, MTT 24 h post-irradiation, six replicates
# [2] = system: recombinant chimeric neuropilin-1 (NRP-1) protein; assay: Competitive binding to recombinant NRP-1 protein; settings: 5 ng/mL biotinylated VEGF165, 2 µg/mL heparin, 2 h room temperature; n=3
# Method in brief: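 Plates coated overnight at room temperature with recombinant chimeric NRP-1 (2 µg/mL in PBS), washed with PBS/0.05% Tween 20, and blocked with PBS/0.5% BSA for 1 h at 37°C. Biotinylated VEGF165 (5 ng/mL, with 2 µg/mL heparin) was added with increasing test nanoparticle concentrations, Gd-matched control nanoparticles, or excess unlabelled VEGF165 (0.5 µg/mL). Streptavidin-HRP colorimetric read-out at 450 nm was expressed relative to the no-competitor control, in triplicate.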
# MDA-MB-231 cells [3] = assay: Photo-induced cytotoxicity, real-time impedance-based cell analysis; parameters: species or system human; settings: first 24 h post-exposure, before light irradiation; mean of six replicates
# Method in brief: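 MDA-MB-231 cells were cultured in RPMI with 9% heat-inactivated FBS, penicillin/streptomycin and 2 mM L-glutamine at 37°C, 5% CO2. Cells were seeded at 10^4 per well on electrode plates, and impedance was read every 15 min. At 24 h, test nanoparticles were added at final photosensitizer concentrations of 0.05–10.00 µM, or Gd-matched control nanoparticles at 2.9–585.0 µM. Cells were kept in darkness for 24 h before washing, with six replicates. Cell index was calculated as background-subtracted impedance.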
# [4] = system: orthotopic U87 human glioblastoma (tumor tissue) in nude rats; assay: In vivo tumor MRI contrast enhancement kinetics; parameters: species or system rat; settings: i.v., 25 µmol of Gd / 250 g
# Method in brief: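 Male athymic nude rats (rnu/rnu) received 5.10^5 U87 cells in 5 μL HBSS stereotactically into the right striatum (0.5 mm anterior, 2.7 mm lateral to bregma) under i.p. ketamine/xylazine. About 20 days later, nanoparticles were given intravenously in 500 µL, diluted in 9‰ NaCl from an iso-osmolar 100 mM Gd stock at pH ~7.4. Tumor MRI signal was normalized to pre-injection and contralateral tissue, and its decline from peak was followed.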
# [5] = Zeta potential measurement; assay type: physicochemical; settings: ultrapure water, pH ~ 7.0, 5 mM gadolinium, 20°C, Zetasizer Nano ZS
# Method in brief: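 Nanoparticles were suspended in ultrapure water at pH ~7.0 and 5 mM Gd and measured by electrophoretic light scattering (532 nm laser). Readings were taken 2.00 mm from the cell wall with an automatic attenuator at 20°C. Each sample ran 15 runs of 10 s, repeated three times.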
# [6] = UV/Vis absorption and fluorescence spectra; assay type: physicochemical; settings: from UV/Vis calibration curve of free TPC
# Method in brief: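 Absorption spectra were recorded by UV-visible spectrophotometry on ethanol suspensions of nanoparticles and free photosensitizer. Fluorescence spectra were acquired on a spectrofluorimeter with xenon lamp excitation and a thermostatted cell compartment at 25°C.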
substance,measurement,setting,value
H-ATWLPPR-OH [ATWLPPR],NRP-1 targeting (qualitative),neuropilin-1 (NRP-1),selectively target NRP-1 receptor
H-ATWLPPR-OH [NP-TPC-ATWLPPR],DL50 (50% cell growth inhibitory light dose),MDA-MB-231 cells [1]; 0.1 µM TPC,9.16 J/cm^2 and 9.2 J/cm^2
same,DL50 (50% cell growth inhibitory light dose),MDA-MB-231 cells [1]; 1.0 µM TPC,2.80 J/cm^2 and 2.8 J/cm^2
same,"Photocytotoxic effectiveness, 1.0 µM vs 0.1 µM TPC",MDA-MB-231 cells [1]; ratio of DL50 at 0.1 and 1.0 µM,3.3 times
same,Binding to NRP-1 (qualitative),[2],greatly displaced
same,Cell index before irradiation,MDA-MB-231 cells [3],no decrease in cell index values
same,Rate of decrease of tumor MRI contrast,[4]; decrease from maximum peak,-0.0072 .min^-1
same,Half-life in tumor tissue (T1/2),[4]; semi-logarithmic presentation of MRI contrast enhancement decrease,1.604 h
same,Zeta potential,[5],12.9±4 mV
same,TPC molecules per nanoparticle,[6],~ 1.7 TPC molecules per nanoparticle
